In ChEMBL document CHEMBL1131020, “Synthesis of 7,8-(methylenedioxy)-1-phenyl-3,5-dihydro-4H-2, 3-benzodiazepin-4-ones as novel and potent noncompetitive AMPA receptor antagonists” (J Med Chem, 1998) one finds ED50 and IC50 data, which are given here for 8 molecules.

Each structure is given as a SMILES string. Bounds are passed on as bounds.

In assay [1] the test system is Mus musculus. The experiment in a line: In vivo anticonvulsant activity in mouse determined by maximum electroshock induced seizure (MES) assay. Type of assay: functional. The procedure, abridged: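 Male NSA mice; compound in 10% Tween-80/water, iv, 5 min before test. Corneal electrodes deliver 50 mA, 60 pulses/s, 0.8-ms pulse width, 1-s d.c. Protection means no tonic hindlimb extension >90° within 30 s. Screened at 10 mg/kg (n = 8), then 4–5 doses (n = 15–24/dose). ED50 with 95% CI by Litchfield–Wilcoxon.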

For assay [2], the species on record is Rattus norvegicus. The experiment in a line: In vitro inhibition of AMPA activated current in xenopus oocytes expressing rat cerebral cortex poly(A)+ RNA. It counts as functional. The procedure, abridged: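 Two-electrode voltage clamp, holding -70 mV, of Xenopus oocytes injected with ~25 ng rat cerebral cortex poly(A)+ RNA, superfused in Ringer. Baseline current from 10 μM AMPA. Antagonist at increasing concentrations preapplied ~30 s, then coapplied with 10 μM AMPA. IC50 from four-parameter logistic fit to pooled data of 3–4 experiments, mean ± SEM.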

In assay [1], `COc1cc2c(cc1OC)C(c1ccc(N)cc1)=NNC(=O)C2` gave an ED50 of over 10 mg/kg. Also, the midpoint of inhibition in assay [2], the IC50, lay at 180 µM.

As to `CC1=NN=C(c2ccc(N)cc2)c2cc3c(cc2C1)OCO3` [GYKI-52466], in assay [1], the 50% effect level (ED50) was put at a dose of 4.6 mg/kg. The same molecule showed an IC50 in assay [2] of 6.9 µM.

As for `O=C1Cc2cc3c(cc2C(c2ccccc2)=NN1)OCO3`, in assay [1], the 50% effective dose (ED50) was 12.9 mg/kg. In assay [2], this molecule registered a concentration for half-maximal inhibition (IC50) of 21 µM.

Molecule `O=C1Cc2cc3c(cc2C(c2ccc([N+](=O)[O-])cc2)=NN1)OCO3` showed an ED50 in assay [1] of over 10 mg/kg. Also, the IC50 in assay [2] worked out at 56 µM.

On to `Cc1ccc(C2=NNC(=O)Cc3cc4c(cc32)OCO4)cc1`, for which the ED50 in assay [1] is 16 mg/kg. The molecule further showed an IC50 in assay [2] of 15 µM.

In turn, `Nc1ccc(C2=NNC(=O)Cc3cc4c(cc32)OCO4)cc1` gave a 50% effective dose (ED50) in assay [1] of 2.8 mg/kg. The IC50 in assay [2] came out at 2.7 µM.

As to `O=C1Cc2cc3c(cc2C(c2ccc(F)cc2)=NN1)OCO3`, the ED50 in assay [1] is over 10 mg/kg. The half-inhibitory concentration (IC50) in assay [2] is 62 µM.

Consider `COc1ccc(C2=NNC(=O)Cc3cc4c(cc32)OCO4)cc1`, for which the IC50 in assay [2] was found to be 23 µM.

As a reminder, the ED50 is the dose at which the effect has come halfway, by size or by number of responders. By IC50 is commonly meant the concentration at which inhibition is half-maximal.
